Measured values from ChEMBL document CHEMBL1641600, “Novel bifunctional alkylating agents, 5,10-dihydropyrrolo[1,2-b]isoquinoline derivatives, synthesis and biological activity” (Bioorg Med Chem, 2011).

How the values were obtained:
CCRF-CEM [1] = assay: Cytotoxicity against vinblastine-resistant human CCRF-CEM cells after 72 hrs by XTT assay; format: functional, cell-based
In short: (§1)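 Leukemic CCRF-CEM and its Taxol- and vinblastine-resistant sublines exposed 72 h to six or seven drug concentrations. XTT with phenazine methosulfate added for 6 h at 37 °C; absorbance read at 450 and 630 nm. IC50 obtained from dose-effect data by the median-effect principle.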

CCRF-CEM [2] = assay: Cytotoxicity against human CCRF-CEM cells after 72 hrs by XTT assay; format: functional, cell-based; in short: as §1
CCRF-CEM [3] = assay: Cytotoxicity against Taxol-resistant human CCRF-CEM cells after 72 hrs by XTT assay; format: functional, cell-based; in short: as §1
CCRF-CEM [4] = assay: Ratio of IC50 for Taxol-resistant human CCRF-CEM cells to IC50 for human CCRF-CEM cells
HCT-116 = assay: Cytotoxicity against human HCT116 cells after 72 hrs by SRB assay; format: functional, cell-based; details: HCT-116, 72 h
In short: (§2)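 MX-1 breast and HCT-116 colon carcinoma cells exposed 72 h to six or seven drug concentrations. Growth measured by SRB assay with microplate absorbance. IC50 obtained from dose-effect data by the median-effect principle.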

[5] = Cytotoxicity against human U87 cells after 72 hrs by Alamar blue assay; format: functional, cell-based, U-87MG ATCC; details: U-87 MG
In short: (§3)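 H1299, PC3, OECM1 and U87 cells exposed 72 h to six or seven drug concentrations. Alamar blue added for 6 h at 37 °C; absorbance read at 570 and 600 nm. IC50 obtained from dose-effect data by the median-effect principle.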

[6] = Cytotoxicity against human OECM1 cells after 72 hrs by Alamar blue assay; format: functional, cell-based; details: OECM1, 72 h; in short: as §3
[7] = Cytotoxicity against human H1299 cells after 72 hrs by Alamar blue assay; format: functional, cell-based; details: NCI-H1299, 72 h; in short: as §3
PC-3 = assay: Cytotoxicity against human PC3 cells after 72 hrs by Alamar blue assay; format: functional, cell-based; details: PC-3, 72 h; in short: as §3
MX1 = assay: Cytotoxicity against human MX1 cells after 72 hrs by SRB assay; format: functional, cell-based; details: MX1, 72 h; in short: as §2

| Structure (SMILES) | IC50 (CCRF-CEM [1]) | IC50 (CCRF-CEM [2]) | IC50 (CCRF-CEM [3]) | Ratio IC50 (CCRF-CEM [4]) | IC50 (HCT-116) | IC50 [5] | IC50 [6] | IC50 [7] | IC50 (PC-3) | IC50 (MX1) |
| --- | --- | --- | --- | --- | --- | --- | --- | --- | --- | --- |
| COc1cc(-c2c(COC(=O)NC(C)C)c(COC(=O)NC(C)C)c3n2Cc2ccccc2C3)cc(OC)c1OC | 1420 nM | 890 nM | 1200 nM | 1.35 |  |  |  |  |  |  |
| OCc1c(CO)c(-c2ccc(F)cc2)n2c1Cc1ccccc1C2 | 490 nM | 510 nM | 880 nM | 1.72 | 2460 nM | 23200 nM | 6990 nM | 8760 nM | 5930 nM | 4010 nM |
| COc1ccc(-c2c(COC(=O)NC(C)C)c(COC(=O)NC(C)C)c3n2Cc2ccccc2C3)cc1 | 160 nM | 340 nM | 190 nM | 0.56 | 970 nM | 21000 nM | 8830 nM | 13200 nM | 6790 nM | 980 nM |
| CNC(=O)OCc1c(COC(=O)NC)c2n(c1C)Cc1ccccc1C2 | 80 nM | 130 nM | 110 nM | 0.86 | 1170 nM |  |  |  |  | 1680 nM |
| COc1ccc(-c2c(COC(=O)NC(C)C)c(COC(=O)NC(C)C)c3n2Cc2ccccc2C3)cc1OC | 770 nM | 1290 nM | 600 nM | 0.46 |  |  |  |  |  |  |
| CC(C)NC(=O)OCc1c(COC(=O)NC(C)C)c(-c2ccc(Cl)cc2)n2c1Cc1ccccc1C2 | 570 nM | 540 nM | 630 nM | 1.16 | 690 nM | 22700 nM | 26100 nM | 25200 nM | 9970 nM | 1700 nM |
| CC(C)NC(=O)OCc1c(COC(=O)NC(C)C)c(-c2ccc(F)cc2)n2c1Cc1ccccc1C2 | 230 nM | 760 nM | 230 nM | 0.3 | 630 nM | 36900 nM | 11000 nM | 8130 nM | 12300 nM | 1170 nM |
| CC(C)NC(=O)OCc1c(COC(=O)NC(C)C)c(-c2ccc(F)c(F)c2)n2c1Cc1ccccc1C2 | 610 nM | 1330 nM | 780 nM | 0.58 |  |  |  |  |  |  |
| COc1ccc(-c2c(CO)c(CO)c3n2Cc2ccccc2C3)cc1 | 110 nM | 230 nM | 250 nM | 1.02 | 1130 nM | 10600 nM | 6120 nM | 13900 nM | 10900 nM | 1990 nM |
| CCc1c(CO)c(CO)c2n1Cc1ccccc1C2 | 190 nM | 180 nM | 210 nM | 1.15 |  |  |  |  |  |  |
| CCNC(=O)OCc1c(COC(=O)NCC)c(-c2ccc(F)c(F)c2)n2c1Cc1ccccc1C2 | 670 nM | 2080 nM | 1250 nM | 0.6 |  |  |  |  |  |  |
| COc1cc(-c2c(CO)c(CO)c3n2Cc2ccccc2C3)cc(OC)c1OC | 2780 nM | 1970 nM | 2880 nM | 1.45 |  |  |  |  |  |  |
| CCNC(=O)OCc1c(COC(=O)NCC)c2n(c1C)Cc1ccccc1C2 | 120 nM | 240 nM | 110 nM | 0.48 | 900 nM | 13900 nM | 11300 nM | 19400 nM | 15400 nM | 2270 nM |
| CCNC(=O)OCc1c(COC(=O)NCC)c2n(c1CC)Cc1ccccc1C2 | 240 nM | 440 nM | 210 nM | 0.48 |  |  |  |  |  |  |
| CC(C)NC(=O)OCc1c(COC(=O)NC(C)C)c(-c2ccc(Cl)c(Cl)c2)n2c1Cc1ccccc1C2 | 1350 nM | 3550 nM | 2470 nM | 0.69 |  |  |  |  |  |  |
| CCNC(=O)OCc1c(COC(=O)NCC)c(-c2ccc(Cl)cc2)n2c1Cc1ccccc1C2 | 570 nM | 590 nM | 350 nM | 0.59 | 620 nM | 33600 nM | 25300 nM | 37200 nM | 11000 nM | 1690 nM |

| Structure (SMILES) | IC50 (CCRF-CEM [1]) | IC50 (CCRF-CEM [2]) | IC50 (CCRF-CEM [3]) | Ratio IC50 (CCRF-CEM [4]) | IC50 (HCT-116) | IC50 [5] | IC50 [6] | IC50 [7] | IC50 (PC-3) | IC50 (MX1) |
| --- | --- | --- | --- | --- | --- | --- | --- | --- | --- | --- |
| OCc1c(CO)c(-c2ccc(F)c(F)c2)n2c1Cc1ccccc1C2 | 950 nM | 1140 nM | 1260 nM | 1.11 | 3210 nM |  |  |  |  | 6990 nM |
| CCNC(=O)OCc1c(COC(=O)NCC)c(-c2ccc(Cl)c(Cl)c2)n2c1Cc1ccccc1C2 | 1190 nM | 2370 nM | 900 nM | 0.38 |  |  |  |  |  |  |
| CC(C)NC(=O)OCc1c(COC(=O)NC(C)C)c(-c2ccccc2)n2c1Cc1ccccc1C2 | 250 nM | 450 nM | 230 nM | 0.5 |  |  |  |  |  |  |
| CCNC(=O)OCc1c(COC(=O)NCC)c(-c2ccc(OC)c(OC)c2)n2c1Cc1ccccc1C2 | 650 nM | 1070 nM | 810 nM | 0.75 |  |  |  |  |  |  |
| CC(=O)O[C@H]1C(=O)[C@@]2(C)[C@H]([C@H](OC(=O)c3ccccc3)[C@]3(O)C[C@H](OC(=O)[C@H](O)[C@@H](NC(=O)c4ccccc4)c4ccccc4)C(C)=C1C3(C)C)[C@]1(OC(C)=O)CO[C@@H]1C[C@@H]2O [PACLITAXEL] |  |  |  | 330 |  |  |  |  |  |  |
| CCNC(=O)OCc1c(COC(=O)NCC)c(-c2ccccc2)n2c1Cc1ccccc1C2 | 230 nM | 260 nM | 260 nM | 1.01 |  |  |  |  |  |  |
| CNC(=O)OCc1c(COC(=O)NC)c(-c2ccc(OC)cc2)n2c1Cc1ccccc1C2 | 90 nM | 180 nM | 130 nM | 0.72 | 1070 nM |  |  |  |  | 1330 nM |
| COc1ccc(-c2c(CO)c(CO)c3n2Cc2ccccc2C3)cc1OC | 620 nM | 1100 nM | 760 nM | 0.69 |  |  |  |  |  |  |
| CNC(=O)OCc1c(COC(=O)NC)c(-c2ccc(F)c(F)c2)n2c1Cc1ccccc1C2 | 470 nM | 490 nM | 450 nM | 0.91 | 360 nM |  |  |  |  | 2730 nM |
| CCNC(=O)OCc1c(COC(=O)NCC)c(-c2cc(OC)c(OC)c(OC)c2)n2c1Cc1ccccc1C2 | 3130 nM | 1410 nM | 2140 nM | 1.52 |  |  |  |  |  |  |
| OCc1c(CO)c(-c2ccccc2)n2c1Cc1ccccc1C2 | 290 nM | 510 nM | 500 nM | 0.99 |  |  |  |  |  |  |
| OCc1c(CO)c(-c2ccc(Cl)c(Cl)c2)n2c1Cc1ccccc1C2 | 6420 nM | 8440 nM | 4820 nM | 0.57 |  |  |  |  |  |  |
| CCc1c(COC(=O)NC(C)C)c(COC(=O)NC(C)C)c2n1Cc1ccccc1C2 | 180 nM | 570 nM | 320 nM | 0.56 |  |  |  |  |  |  |
| CC[C@]1(O)C[C@@H]2CN(CCc3c([nH]c4ccccc34)[C@@](C(=O)OC)(c3cc4c(cc3OC)N(C)[C@H]3[C@@](O)(C(=O)OC)[C@H](OC(C)=O)[C@]5(CC)C=CCN6CC[C@]43[C@@H]65)C2)C1 [VINBLASTINE] |  |  |  | 106.2 |  |  |  |  |  |  |
| CNC(=O)OCc1c(COC(=O)NC)c(-c2ccc(Cl)cc2)n2c1Cc1ccccc1C2 | 160 nM | 190 nM | 220 nM | 1.18 | 40 nM |  |  |  |  | 1180 nM |
